proCasp7 act = counter-screen: procaspase-7 (human) activation. P55210. AID 463210. recombinant procaspase-7, Ac-DEVD-pNA absorbance 405 nm; D23A/D198A/D206A triple mutant, cannot self-cleave; scale: DMSO 0, 5 µM enzyme 100. 0.093% of 330,000 active. activation, % at 8.5 µM;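 active = percent activation above the screen-wide mean plus 3 SD, cut at about 25% in these data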
Target sequence (P55210 whole entry D23A/D198A/D206A): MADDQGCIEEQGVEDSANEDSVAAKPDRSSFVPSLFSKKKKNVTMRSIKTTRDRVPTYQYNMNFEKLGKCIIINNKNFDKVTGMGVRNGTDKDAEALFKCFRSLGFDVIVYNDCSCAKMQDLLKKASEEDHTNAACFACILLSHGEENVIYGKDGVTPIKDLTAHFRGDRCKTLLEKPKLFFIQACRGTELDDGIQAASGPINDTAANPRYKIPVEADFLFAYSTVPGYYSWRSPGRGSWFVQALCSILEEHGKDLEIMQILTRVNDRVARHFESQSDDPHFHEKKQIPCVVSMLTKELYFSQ
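Assay system: Uncleavable procaspase-7 mutant enzyme / Input: 2 µM procaspase-7 mutant as dispensed / Dosing: single nominal 8.5 µM compound dose, 0.8% DMSO final / Timing: 1 h enzyme–compound preincubation and 2 h substrate reaction, both 25 °C / Detection: p-Nitroaniline absorbance at 405 nm, read at 0 and 120 min / Replication: singlicate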
GAA850 FXN act = activators of GAA850 frataxin (FXN) promoter | AID 540364 | 0.56% of 360,000 active | HEK293 lucGAA850 FXN promoter luciferase reporter, 24 h; percent of 10 µM SAHA response | activation, % at 6 µM;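 active = activation above the average of all compounds screened plus 3 SD, cutoff fixed separately per campaign, cut at about 7.5% in these data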;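 also: 0% = DMSO wells and 100% = 10 µM SAHA wells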
proCasp3 act = activates human procaspase-3; P42574; 0.11% of 330,000 active; activation, % at 8.5 µM; recombinant procaspase-3 D3A, Ac-DEVD-pNA absorbance 405 nm;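 active = activation above the mean of all tested compounds plus 3 SD, cut at about 21% in these data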;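 also: 0% = DMSO alone and 100% = DMSO wells spiked with extra 5 µM PC-3 D3A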
Target sequence (P42574 whole entry D9A/D28A/D175A): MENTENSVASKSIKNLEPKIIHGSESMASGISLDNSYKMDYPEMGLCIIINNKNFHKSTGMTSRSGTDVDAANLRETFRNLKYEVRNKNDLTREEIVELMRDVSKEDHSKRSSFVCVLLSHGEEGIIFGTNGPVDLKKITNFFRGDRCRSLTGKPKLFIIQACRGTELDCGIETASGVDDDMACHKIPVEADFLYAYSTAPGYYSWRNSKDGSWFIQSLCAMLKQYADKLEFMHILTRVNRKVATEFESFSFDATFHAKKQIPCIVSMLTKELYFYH
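Test system: Procaspase-3 D3A mutant, all three cleavage aspartates alanine | Dosing: Single dose, 8.5 µM nominal compound, 0.8% DMSO | Schedule: 1 h preincubation, 2 h reaction | Technique: 405 nm absorbance of p-nitroaniline, reads at 0 and 120 min | Repeats: One well per compound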
GAA30 FXN cntr = counter-screen for GAA850 frataxin promoter activators: GAA30 promoter activation. 66% of 1,900 active. HEK293 lucGAA30 FXN promoter luciferase, 24 h; DMSO = 0%, 5 µM ipriflavone = 100%. activation, % at 6 µM. shares compounds with GAA850 FXN act;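 active = mean activation above the mean of solvent-only control wells plus 3 SD, cut at about 22% in these data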;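 also: counterscreen of GAA850 promoter hits where activity marks nonselective or luminescence artifacts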
FXN GAA850 conf = confirmation of GAA850 frataxin (FXN) promoter activators; shares compounds with GAA850 FXN act; HEK293 lucGAA850 FXN promoter luciferase reporter, 24 h; 100% = activation by SAHA; activation, % at 6 µM; 86% of 1,900 active; AID 588351;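 active = mean activation above a set limit taken from the primary screen, cut at about 8% in these data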;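 also: 0% = DMSO wells and 100% = 10 µM SAHA wells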
An asterisk follows results filed as active; / = no result shown. The list is not random: actives were taken first. Their share in the collection is about 0.7%.

SMILES	proCasp7 act	GAA850 FXN act	proCasp3 act	GAA30 FXN cntr	FXN GAA850 conf
O=C(COc1ccccc1)Nc1ccccc1C(=O)NCc1ccco1	-3	8.4*	-3	41*	16*
COc1ccccc1CNc1nc(NCc2ccccc2)nc2ccsc12	/	-2	/	/	/
CN=c1scc(C)n1/N=C/c1ccc(O)cc1	-7	1	-13	/	/
O=C(NCC(c1ccco1)N1CCCCC1)C(c1ccccc1)c1ccccc1 (stereo unspecified)	3	-7	0	/	/
Cc1ccc(-n2c(C)cc(C(=O)CSc3n[nH]c(N)n3)c2C)cc1	-5	3	-9	/	/
CC(C)(C)c1ccc2c(c1)C(=O)c1ccccc1C2=O	1	7.9*	-6	111*	38*
CCOc1cccc(C2/C(=C(/O)c3ccc4c(c3)CC(C)O4)C(=O)C(=O)N2Cc2cccnc2)c1 (stereo unspecified)	-13	0	2	/	/
c1ccc(Cn2ncc3ccccc32)cc1	-5	2	-7	/	/
CC1=CN2C(=N)/C(=C/c3ccc([N+](=O)[O-])o3)C(=O)N=C2S1	-4	12*	-4	-55	-17
CC(C)COP(=O)(c1ccc(N(C)C)cc1)C(O)c1ccccc1 (stereo unspecified)	-1	-1	-2	/	/
O=C1/C(=C/c2ccccc2)Oc2cc(OC(=O)N3CCOCC3)ccc21	-1	7.8*	-5	62*	24*
CCC(=O)Nc1c(C(=O)Nc2ccc3c(c2)OCCO3)oc2ccccc12	5	9.8*	0	104*	32*
Cc1cc(C)nc(SC2c3cccc4cccc(c34)C2NS(=O)(=O)c2ccccc2)n1 (stereo unspecified)	-3	8.6*	2	15	14*
CCOc1ccccc1CNC(=O)c1ccc2c(c1)N(CC)CCS2	-3	0	5	/	/
Cc1nnc(SCC(=O)Nc2ccc(N3CCN(S(C)(=O)=O)CC3)cc2)o1	-2	1	7	/	/
COc1cc2c(cc1OC)-c1cc(OCc3cccnc3)nc(=O)n1CC2	/	8.8*	/	14	13*
CC(C)CCOP(=O)(c1ccc(N(C)C)cc1)C(O)c1ccccc1 (stereo unspecified)	1	8.2*	-6	7	5
O=C(C(=O)N1CCCC1)c1c(-c2ccccc2)[nH]c2ccccc12	15	1	7	/	/
O=C1/C(=C/c2ccc(F)cc2)Oc2cc(OC(=O)N3CCOCC3)ccc21	-3	0	-4	/	/
C[C@H](CO)N1C[C@H](C)[C@H](CN(C)C(=O)Nc2ccc(F)cc2)OCc2ccccc2-c2c(n(C)c3ccccc23)C1=O	/	14*	/	20	9.4*
CCCS(=O)(=O)NC(=O)C1(C)CCN(C(=O)c2cccnc2Oc2ccccc2)C1 (stereo unspecified)	/	1	/	/	/
C#CCN1C(=O)S/C(=C/C=C/c2ccc(N(C)C)cc2)C1=O	-41	4	-61	/	/
Cc1cc(C)cc(-n2c(SCC(=O)NCc3ccc4c(c3)OCO4)nc3ccccc3c2=O)c1	-3	8.6*	0	18	7
O=c1c2ccccc2[nH]c2ccc(O)cc12	-11	8.2*	-12	39*	18*
O=C(COC(=O)/C=C/c1ccc(F)cc1)NC1CCS(=O)(=O)C1 (stereo unspecified)	/	3	/	/	/
SMILES	proCasp7 act	GAA850 FXN act	proCasp3 act	GAA30 FXN cntr	FXN GAA850 conf
Cc1cc(C)c(C#N)c(SCc2ccccc2[N+](=O)[O-])n1	0	2	-3	/	/
COc1ccc2c(c1OC)C(=O)N(c1cccc(C(F)(F)F)c1)C2	13	18*	-2	99*	38*
Cn1nc(C(=O)NNC(=O)C2CSC3(C)CCC(=O)N23)c2ccccc2c1=O (stereo unspecified)	-7	-1	-7	/	/
Cc1cc(Cl)ccc1C(O)c1ncc(-c2cccc3ccccc23)[nH]1 (stereo unspecified)	/	2	/	/	/
Cc1ccc(C)c(Cn2c3ccccc3c3cnn(CC(=O)NCCCN4CCCCC4)c(=O)c32)c1	8	-2	-6	/	/
CSc1ccccc1NC(=O)C1CCCN(S(C)(=O)=O)C1 (stereo unspecified)	2	1	-5	/	/
CCc1ccc(NC(=O)CCn2nc(C)c(S(=O)(=O)N3CCCCC3)c2C)cc1	4	7.6*	6	7	8.6*
CC(C)[C@H](N)C(=O)NC[C@H]1CC[C@H](C(=O)N[C@@H](Cc2ccccc2)C(=O)O)CC1	-9	0	1	/	/
CCOC(=O)NC(=O)/C(C#N)=C\Nc1sccc1C(=O)OC	-23	-1	-27	/	/
CC(=O)c1ccc(NC(=O)c2cc(C)nc3ccccc23)cc1	1	2	5	/	/
O=C(C=Cc1ccccc1)c1c[nH]c2ccccc2c1=O	/	-5	/	/	/
CCc1ccc(OCc2ccc(C(=O)OC)o2)cc1	-5	7.6*	4	78*	28*
CN=c1scc(-c2ccco2)n1/N=C/c1ccc(O)c(O)c1	/	16*	/	44*	23*
CCN1C(=O)[C@H]2[C@@H](c3ccc(C)cc3)N3C(=O)N(c4cccc(F)c4)C(=O)[C@@]3(Cc3ccc(Cl)cc3)[C@H]2C1=O	-8	1	-2	/	/
CCCCC1(COC(=O)CCC(=O)O)C(=O)N(c2ccccc2)N(c2ccccc2)C1=O	5	0	1	/	/
Cc1sc(N)nc1-c1ccc(Oc2ccccc2)cc1	-5	8.8*	-5	63*	25*
CS(=O)(=O)c1nc([N+](=O)[O-])nn1CCCc1ccccc1	-2	3	-2	/	/
Cc1cc(C(=O)COC(=O)c2nccnc2N)c(C)n1C	7	9.1*	-4	104*	32*
CCN(CC)S(=O)(=O)c1ccc(OCC(=O)NC2CCS(=O)(=O)C2)c([N+](=O)[O-])c1 (stereo unspecified)	-3	-1	0	/	/
Cc1ccc2c(c1)C(c1ccccc1)N(C(=O)c1c(F)cccc1Cl)CC(=O)N2 (stereo unspecified)	3	2	2	/	/
Cc1ccc(S(=O)(=O)Oc2ccccc2-c2ccccc2)cc1	/	-4	/	/	/
O=C(Nc1nnc(C2CCCO2)s1)c1cccs1 (stereo unspecified)	-13	0	14	/	/
CC1CCN(c2ccc(NC(=S)NC(=O)c3ccco3)cc2)CC1	-12	7.9*	-2	69*	32*
O=C(c1cc2ccccc2o1)c1cccs1	0	8.3*	3	117*	40*
C=C1CC[C@@]23CC[C@]4(C)[C@@](OC2=O)([C@@H]3C1)[C@H]1O[C@H]1C1[C@@]2(C)CC[C@H](O)C(C)(C)C2CC[C@]14C (stereo partly specified)	7	0	4	/	/
CCOC(=O)c1c(CN2CCN(C)CC2)n(-c2ccccc2)c2cc(Br)c(O)cc12	11	-2	1	/	/

Screening data as filed in PubChem BioAssay.
